Tests used:
[1] = Drug metabolism in New Zealand White rabbit liver microsomes assessed per 4 mg/ml of protein at 0.5 mM after 24 hrs by LC-MS/MS analysis in presence of 5 mM UDPGA; type: ADME, Oryctolagus cuniculus, Microsome; conditions: read-out: Drug metabolism
Summary of the method: (§1)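 Optimization incubations with rabbit or calf liver microsomes or rabbit S9. Final substrate was 0.2, 0.5 or 2 mM, from DMSO stocks diluted 100-fold. Protein was 1 or 4 mg/mL and UDPGA 5 or 25 mM. Other components were 100 mM potassium phosphate pH 7.4 and an NADPH regenerating system. Microsomes were pre-treated on ice with alamethicin. Reactions ran at 37 °C, were stopped with methanol, processed, and analysed by LC/MS.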

[2] = Drug metabolism in New Zealand White rabbit liver S9 fraction assessed per mg/ml of protein at 2 mM after 24 hrs by LC-MS/MS analysis in presence of 25 mM UDPGA; type: ADME, subcellular, Oryctolagus cuniculus; conditions: read-out: Drug metabolism; summary of the method: as §1
[3] = Drug metabolism in New Zealand White rabbit liver S9 fraction assessed per 4 mg/ml of protein at 2 mM after 24 hrs by LC-MS/MS analysis in presence of 5 mM UDPGA; type: ADME, subcellular, Oryctolagus cuniculus; conditions: read-out: Drug metabolism; summary of the method: as §1
[4] = Drug metabolism in New Zealand White rabbit liver microsomes assessed per 4 mg/ml of protein at 0.5 mM after 24 hrs by LC-MS/MS analysis in presence of 25 mM UDPGA; type: ADME, Oryctolagus cuniculus, Microsome; conditions: read-out: Drug metabolism; summary of the method: as §1
[5] = Drug metabolism in New Zealand White rabbit liver microsomes assessed per mg/ml of protein at 0.5 mM after 24 hrs by LC-MS/MS analysis in presence of 5 mM UDPGA; type: ADME, Oryctolagus cuniculus, Microsome; conditions: read-out: Drug metabolism; summary of the method: as §1
[6] = Drug metabolism in calf liver microsomes assessed per mg/ml of protein at 2 mM after 24 hrs by LC-MS/MS analysis in presence of 5 mM UDPGA; type: ADME, Bos taurus, Microsome; conditions: cattle, read-out: Drug metabolism; summary of the method: as §1
[7] = Drug metabolism in New Zealand White rabbit liver microsomes assessed per mg/ml of protein at 0.2 mM after 24 hrs by LC-MS/MS analysis in presence of 5 mM UDPGA; type: ADME, Oryctolagus cuniculus, Microsome; conditions: read-out: Drug metabolism; summary of the method: as §1
[8] = Drug metabolism in New Zealand White rabbit liver microsomes assessed per mg/ml of protein at 2 mM after 24 hrs by LC-MS/MS analysis in presence of 5 mM UDPGA; type: ADME, Oryctolagus cuniculus, Microsome; conditions: read-out: Drug metabolism; summary of the method: as §1
[9] = Drug metabolism in calf liver microsomes assessed per 4 mg/ml of protein at 0.5 mM after 24 hrs by LC-MS/MS analysis in presence of 5 mM UDPGA; type: ADME, Bos taurus, Microsome; conditions: cattle, read-out: Drug metabolism; summary of the method: as §1
[10] = Drug metabolism in New Zealand White rabbit liver S9 fraction assessed per mg/ml of protein at 0.2 mM after 24 hrs by LC-MS/MS analysis in presence of 5 mM UDPGA; type: ADME, subcellular, Oryctolagus cuniculus; conditions: read-out: Drug metabolism; summary of the method: as §1
[11] = Drug metabolism in New Zealand White rabbit liver microsomes assessed per 4 mg/ml of protein at 2 mM after 24 hrs by LC-MS/MS analysis in presence of 25 mM UDPGA; type: ADME, Oryctolagus cuniculus, Microsome; conditions: read-out: Drug metabolism; summary of the method: as §1
[12] = Drug metabolism in New Zealand White rabbit liver S9 fraction assessed per mg/ml of protein at 2 mM after 24 hrs by LC-MS/MS analysis in presence of 5 mM UDPGA; type: ADME, subcellular, Oryctolagus cuniculus; conditions: read-out: Drug metabolism; summary of the method: as §1
[13] = Activity at human recombinant glucuronyl transferase at 100 uM after 1 to 24 hrs by LC-MS/MS analysis in presence of UDPGA; type: ADME
Summary of the method: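 Recombinant human UDP-glucuronyl transferases. The mix held 100 mM potassium phosphate pH 7.4, 3.3 mM MgCl2, 5 mM UDPGA, and enzyme protein at 0.025–1 mg/mL depending on the enzyme. Substrate came from a 10 mM methanol stock. Mixtures were pre-warmed 5 min at 37 °C, the enzyme was added, and they were shaken at 37 °C for 1, 6 or 24 h. Methanol quench, centrifugation, filtration, drying, resuspension, LC/MS.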

[14] = Drug metabolism in calf liver microsomes assessed per 4 mg/ml of protein at 2 mM after 24 hrs by LC-MS/MS analysis in presence of 5 mM UDPGA; type: ADME, Bos taurus, Microsome; conditions: cattle, read-out: Drug metabolism; summary of the method: as §1
[15] = Drug metabolism in New Zealand White rabbit liver S9 fraction assessed per mg/ml of protein at 0.5 mM after 24 hrs by LC-MS/MS analysis in presence of 25 mM UDPGA; type: ADME, subcellular, Oryctolagus cuniculus; conditions: read-out: Drug metabolism; summary of the method: as §1
[16] = Drug metabolism in New Zealand White rabbit liver S9 fraction assessed per mg/ml of protein at 0.5 mM after 24 hrs by LC-MS/MS analysis in presence of 5 mM UDPGA; type: ADME, subcellular, Oryctolagus cuniculus; conditions: read-out: Drug metabolism; summary of the method: as §1
[17] = Drug metabolism in New Zealand White rabbit liver S9 fraction assessed per 4 mg/ml of protein at 2 mM after 24 hrs by LC-MS/MS analysis in presence of 25 mM UDPGA; type: ADME, subcellular, Oryctolagus cuniculus; conditions: read-out: Drug metabolism; summary of the method: as §1
[18] = Drug metabolism in New Zealand White rabbit liver microsomes assessed per 4 mg/ml of protein at 2 mM after 24 hrs by LC-MS/MS analysis in presence of 5 mM UDPGA; type: ADME, Oryctolagus cuniculus, Microsome; conditions: read-out: Drug metabolism; summary of the method: as §1
[19] = Drug metabolism in New Zealand White rabbit liver microsomes assessed per mg/ml of protein at 0.2 mM after 24 hrs by LC-MS/MS analysis in presence of 25 mM UDPGA; type: ADME, Oryctolagus cuniculus, Microsome; conditions: read-out: Drug metabolism; summary of the method: as §1
[20] = Drug metabolism in New Zealand White rabbit liver S9 fraction assessed per mg/ml of protein at 0.2 mM after 24 hrs by LC-MS/MS analysis in presence of 25 mM UDPGA; type: ADME, subcellular, Oryctolagus cuniculus; conditions: read-out: Drug metabolism; summary of the method: as §1
[21] = Drug metabolism in New Zealand White rabbit liver microsomes assessed per mg/ml of protein at 0.5 mM after 24 hrs by LC-MS/MS analysis in presence of 25 mM UDPGA; type: ADME, Oryctolagus cuniculus, Microsome; conditions: read-out: Drug metabolism; summary of the method: as §1
[22] = Drug metabolism in New Zealand White rabbit liver S9 fraction assessed per 20 mg of protein at 1 mM after 24 hrs by LC/MS analysis in presence of UDPGA; type: ADME, subcellular, Oryctolagus cuniculus; conditions: read-out: Drug metabolism
Summary of the method: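 Scale-up reaction with rabbit liver S9. Each mix was 10 mL with 20 mg S9 protein, 100 mM potassium phosphate pH 7.4, 1 mM substrate (from a 0.1 M DMSO stock), an NADPH regenerating system (1.3 mM NADP+, 3.3 mM glucose-6-phosphate, 0.4 U/mL G6PDH, 3.3 mM MgCl2) and 10 mM UDPGA. Six parallel vials were shaken 24 h at 37 °C, then pooled, methanol-quenched, and passed through C18 SPE and prep HPLC.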

[23] = Drug metabolism in New Zealand White rabbit liver S9 fraction assessed per 4 mg/ml of protein at 0.5 mM after 24 hrs by LC-MS/MS analysis in presence of 25 mM UDPGA; type: ADME, subcellular, Oryctolagus cuniculus; conditions: read-out: Drug metabolism; summary of the method: as §1
[24] = Drug metabolism in New Zealand White rabbit liver microsomes assessed per mg/ml of protein at 2 mM after 24 hrs by LC-MS/MS analysis in presence of 25 mM UDPGA; type: ADME, Oryctolagus cuniculus, Microsome; conditions: read-out: Drug metabolism; summary of the method: as §1
[25] = Drug metabolism in New Zealand White rabbit liver S9 fraction assessed per 4 mg/ml of protein at 0.5 mM after 24 hrs by LC-MS/MS analysis in presence of 5 mM UDPGA; type: ADME, subcellular, Oryctolagus cuniculus; conditions: read-out: Drug metabolism; summary of the method: as §1
[26] = system: Liver microsomes; assay: Drug metabolism in human liver microsomes assessed as M5 metabolite level at 100 uM after 4 hrs by LC/MS analysis in presence of UDPGA; type: ADME, Microsome
Summary of the method: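 Human liver microsomes under the screening protocol. Mix: 0.50 mg protein in 0.5 mL, 100 mM potassium phosphate pH 7.4, NADPH regenerating system, 5 mM UDPGA, 5 mM D-saccharic acid lactone. Microsomes were pre-incubated with alamethicin and the mix pre-warmed 5 min at 37 °C. After 4 h at 37 °C, the reaction was diluted with cold methanol and centrifuged. The filtered supernatant went to analytical HPLC; the M5 fraction was taken for MS/MS.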

COc1cc(OC)c2c(=O)[nH]c(-c3cc(C)c(OCCO)c(C)c3)nc2c1 [APABETALONE]
metabolised at 24 h, 500 µM [1]: 24.1%
metabolised at 24 h, 2000 µM [2]: 16.7%
metabolised at 24 h, 2000 µM [3]: 30.3%
metabolised at 24 h, 500 µM [4]: 54.3%
metabolised at 24 h, 500 µM [5]: 39.5%
metabolised at 24 h, 2000 µM [6]: 40.9%
metabolised at 24 h, 200 µM [7]: 34.6%
metabolised at 24 h, 2000 µM [8]: 38.4%
metabolised at 24 h, 500 µM [9]: 56%
metabolised at 24 h, 200 µM [10]: 22.3%
metabolised at 24 h, 2000 µM [11]: 48.9%
metabolised at 24 h, 2000 µM [12]: 17.5%
Activity [13]: < 1%
metabolised at 24 h, 2000 µM [14]: 50.1%
metabolised at 24 h, 500 µM [15]: 25.7%
metabolised at 24 h, 500 µM [16]: 23.2%
metabolised at 24 h, 2000 µM [17]: 35.2%
metabolised at 24 h, 2000 µM [18]: 30%
metabolised at 24 h, 200 µM [19]: 49.7%
metabolised at 24 h, 200 µM [20]: 21.4%
metabolised at 24 h, 500 µM [21]: 49.4%
metabolised at 24 h, 1000 µM [22]: 22%
metabolised at 24 h, 500 µM [23]: 41.3%
metabolised at 24 h, 2000 µM [24]: 39.7%
metabolised at 24 h, 500 µM [25]: 33%
Drug metabolism [26]: Active

Reference: ChEMBL document CHEMBL2390913, “In vitro biosynthesis, isolation, and identification of predominant metabolites of 2-(4-(2-hydroxyethoxy)-3,5-dimethylphenyl)-5,7-dimethoxyquinazolin-4(3H)-one (RVX-208)” (Eur J Med Chem, 2013)
